Experiments:
[1] = folding enthalpy; higher = less favourable; fluorescence melt of hairpins on a sequencing array, two-state fit; conditions: sodium 0.088 M
How it was run: (§1)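 Cy3 signals were normalised both to pre-quench Cy3 and to control constructs. They came from library hairpins carrying annealed Cy3 and quencher oligos on a sequenced MiSeq flow cell, imaged in 50 mM Na-HEPES pH 8.0, 25 mM NaCl, in 2.5 °C steps up to 60 °C. Bootstrapped two-state fits gave melting temperature and folding enthalpy, and four replicates were combined by inverse variance. Fitted temperatures were then raised by 9.35 °C to match UV melts.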

[2] = melting temperature; fluorescence melt of hairpins on a sequencing array, two-state fit, raised by 9.35 °C to match UV melts; conditions: sodium 0.088 M
How it was run: as §1

Sequence	folding enthalpy [1]	Tm [2]
GCCCGAGGAAACCCGGAC (.(((.(....).))).)	-19.3 kcal/mol	32.7 °C
GATCGCAATTGCGATC ((((((....))))))	-31.1 kcal/mol	67.8 °C
GGCGGCGAAAGCCTGCC ((((((....))).)))	-18.9 kcal/mol	68.5 °C
GACGGTCCGAAAGGAGTC (((..(((....))))))	-14.2 kcal/mol	34.2 °C
GATCGAGGAGTCGATC ((((((....))))))	-40.2 kcal/mol	53.7 °C
GTGGACGAAAGTCTCCAC ((((((....)))..)))	-17.2 kcal/mol	38.8 °C
GAAGAACGAAAGTTATTC (((.(((....))).)))	-31.6 kcal/mol	42.5 °C
GGGTGACGAAAGTCCCCC (((.(((....))).)))	-28.2 kcal/mol	57.9 °C
GGCCCCGCGAAAGCGGCC (((..(((....))))))	-9.49 kcal/mol	41 °C
GTGGAACGAAAGTTCAC (((.(((....))))))	-11.2 kcal/mol	44.9 °C
CGCGGACGGATCCGCG ((((((....))))))	-28.8 kcal/mol	68.7 °C
GATCTGCAGCCAGATC ((((((....))))))	-32.6 kcal/mol	48.9 °C
GAAATTGCGAAAGCATTC (((..(((....))))))	-6.33 kcal/mol	23.4 °C
GACACCCGAAAGGGCGTC (((.(((....))).)))	-36.7 kcal/mol	58.9 °C
GTGTGCGAAAGCATGCAC ((((((....)))..)))	-16.1 kcal/mol	45.1 °C
GATCTGCGGACAGATC ((((((....))))))	-28.2 kcal/mol	50.4 °C
GCTTGGCGAAAGCCACGC ((.((((....)))).))	-19 kcal/mol	58.5 °C
GCCTAGCGAAAGCCCGGC (((..((....))..)))	-17.4 kcal/mol	42.7 °C
GCTAGGGCGAAAGCCAGC (((..(((....))))))	-15 kcal/mol	48 °C
GGCAGGGGAAACCCCGCC (((.(((....))).)))	-35.7 kcal/mol	57 °C
GCCTCAGGAAACCAAGGC ((((..(....)..))))	-28.6 kcal/mol	33.2 °C
GGTACCACGAAAGTGACC (((..(((....))))))	-13.4 kcal/mol	30.1 °C
GATCCCTATGGGATC ((((((...))))))	-36.1 kcal/mol	64.8 °C
GGTCCGGGAAACTGGACC (((((.(....).)))))	-45.3 kcal/mol	58.8 °C

Sequence	folding enthalpy [1]	Tm [2]
GTCGGCGAAAGCCTAGAC ((((((....)))..)))	-18.1 kcal/mol	47.1 °C
GTGAATCCGAAAGGACAC (((..(((....))))))	-20.1 kcal/mol	32.8 °C
GATCTAGTATAGATC ((((((...))))))	-41.5 kcal/mol	49.5 °C
GGGTAGGGAAACCCACCC ((((.((....)).))))	-29.2 kcal/mol	48.3 °C
GTAGTCGGAAACGATTGC (.(.(((....))).).)	-17.2 kcal/mol	31.2 °C
GCGACGCCGAAAGGCCGC (((..(((....))))))	-19.1 kcal/mol	58.1 °C
GCTCTCGAAAGAGGAAGC ((((((....)))..)))	-18.8 kcal/mol	38.4 °C
GCCGCCGAAAGGCACGGC ((((((....)))..)))	-16.7 kcal/mol	62.6 °C
GTCTTCGGAAACGAAGAC (((((((....)))))))	-30.5 kcal/mol	64.8 °C
GATCCGGCCCCGGATC ((((((....))))))	-47.8 kcal/mol	61.1 °C
GCGATGCGAAAGCCTCGC ((((.((....)).))))	-40.3 kcal/mol	64.6 °C
GGAACCGAAAGGTTATCC ((((((....)))..)))	-11.8 kcal/mol	35.9 °C
GGCGAGGCGAAAGCCGCC (((..(((....))))))	-17.3 kcal/mol	66.9 °C
GTGAACGAAAGTTGCAC ((((((....))).)))	-19.8 kcal/mol	37.3 °C
GCGGGCTCCGC ((((...))))	-21.6 kcal/mol	58.5 °C
GATCCAGGATGGATC ((((((...))))))	-40.5 kcal/mol	57.8 °C
GGTTGTGGAAACGCAATC (.(((.(....).))).)	-20.6 kcal/mol	35.7 °C
GACGAACGAAAGTTGGTC (((.(((....))).)))	-36.7 kcal/mol	48.8 °C
GATCCGGGGGCGGATC ((((((....))))))	-38.3 kcal/mol	60.1 °C
GGTGGGGGAAACCTCGCC ((.(.((....)).).))	-30.8 kcal/mol	45.6 °C
GAGGGAACGAAAGTTCTC (((..(((....))))))	-13.7 kcal/mol	37.7 °C
GGGGGCGAAAGCCTCCC ((((((....))).)))	-15.7 kcal/mol	66.1 °C
GCAGCGCGAAAGCGTGC (((.(((....))))))	-14 kcal/mol	62.2 °C
GCGACTCTCGC ((((...))))	-22.2 kcal/mol	49.3 °C

Sequence	folding enthalpy [1]	Tm [2]
GTATTCGAAAGAACTAC ((((((....))).)))	-9.16 kcal/mol	22.4 °C
GCTGACGAAAGTCCCAGC ((((((....)))..)))	-14.2 kcal/mol	36.7 °C
GATGGGCGAAAGCCAATC (((.(((....))).)))	-23.9 kcal/mol	51.2 °C
GACGTAGGAAACTACATC ((.((((....)))).))	-13.1 kcal/mol	28.4 °C
GCCGCGTCGAAAGACGGC (((..(((....))))))	-9.58 kcal/mol	56.9 °C
GGCTCGGGAAACCGAGTC (.(((((....))))).)	-29.9 kcal/mol	61.5 °C
CTGCAGAAATGCAG (((((....)))))	-21 kcal/mol	53.4 °C
GGAGTCGAAAGACGATCC ((((((....)))..)))	-12.3 kcal/mol	46 °C
GCCTTCCGAAAGGACGGC (((.(((....))).)))	-41.6 kcal/mol	57.3 °C
GTCGGTGGAAACGCTGAC (((.(.(....).).)))	-20 kcal/mol	42.6 °C
CGTACGGAAACGTTACG ((((((....))).)))	-30.6 kcal/mol	46.1 °C
GGACACGAAAGTGGTCC ((((((....))).)))	-21.6 kcal/mol	57 °C
GCCACTCGAAAGAGGGC (((.(((....))))))	-24.3 kcal/mol	54.7 °C
ACTCTGAAAAGAGT (((((....)))))	-17.4 kcal/mol	43.4 °C
GATCCGTTCTCGGATC ((((((....))))))	-42.2 kcal/mol	60.7 °C
GGCACAGCGAAAGCTGCC (((..(((....))))))	-12.3 kcal/mol	48.3 °C
GTGACAGGAAACTGCCAC (((.(((....))).)))	-33 kcal/mol	46.8 °C
GAAGAGCGAAAGCTATTC (((.(((....))).)))	-31 kcal/mol	50 °C
GCTCTGAAAAGAGC (((((....)))))	-21.6 kcal/mol	57.8 °C
GATCGTTGGCACGATC ((((((....))))))	-32.1 kcal/mol	52.5 °C
GATCCCATACGGGATC ((((((....))))))	-38.5 kcal/mol	64.6 °C
GCGAGTCTCGC ((((...))))	-19.8 kcal/mol	50.1 °C
GATCGGGGTCCGATC ((((((...))))))	-32.1 kcal/mol	58.6 °C
GTCAAAGGAAACTTTGGC (.(((((....))))).)	-29.9 kcal/mol	44.5 °C

Sequence	folding enthalpy [1]	Tm [2]
GATACCGAAAGGTGCATC ((((((....)))..)))	-9.69 kcal/mol	27.4 °C
GACTACGAAAGTAGAGTC ((((((....)))..)))	-13.7 kcal/mol	34.7 °C
GATCTACCGTAGATC ((((((...))))))	-31.6 kcal/mol	39.1 °C
GATCCGCGATCGGATC ((((((....))))))	-28.8 kcal/mol	57.4 °C
GATCCCCCGGGGGATC ((((((....))))))	-41.4 kcal/mol	66 °C
GAGGGACGAAAGTCCTC (((.(((....))))))	-11.8 kcal/mol	48.9 °C
GCAAGGCGAAAGCGGTGC (((..((....))..)))	-21.2 kcal/mol	47.1 °C
GAGAGCGAAAGCTTCTC ((((((....))).)))	-21.9 kcal/mol	48 °C
GCGTGATTACGC ((((....))))	-22.2 kcal/mol	52.5 °C
GATCTTCTGGAAGATC ((((((....))))))	-46.2 kcal/mol	49.7 °C
GATGACCGAAAGGTTATC (((.(((....))).)))	-36.2 kcal/mol	51 °C
GATCTCCTTAGAGATC ((((((....))))))	-37.1 kcal/mol	56.4 °C
GACGAAACGAAAGTTGTC (((..(((....))))))	-19.6 kcal/mol	35 °C
GACGCCGAAAGGCAGTC ((((((....))).)))	-18.2 kcal/mol	63.7 °C
GAGGGAGGAAACTTCCTC ((((.((....)).))))	-25.6 kcal/mol	45.6 °C
GATGGCCCGAAAGGGATC (((..(((....))))))	-11 kcal/mol	34.3 °C
GAAACTGGAAACAGTTCC (.(((((....))))).)	-19.3 kcal/mol	35.2 °C
GTAGTTGGAAACGACTAC (((((.(....).)))))	-26.4 kcal/mol	45.8 °C
GATCTGTATGCAGATC ((((((....))))))	-38.8 kcal/mol	54.9 °C
GAATGGGGAAACCCATCC (.(((((....))))).)	-12.7 kcal/mol	36.5 °C
GCTAACACGAAAGTGAGC (((..(((....))))))	-20.2 kcal/mol	39.4 °C
